The source of these data is ChEMBL document CHEMBL2321783, “Structure-activity relationships of peptides incorporating a bioactive reverse-turn heterocycle at the melanocortin receptors: identification of a 5800-fold mouse melanocortin-3 receptor (mMC3R) selective antagonist/partial agonist versus the mouse melanocortin-4 receptor (mMC4R)” (J Med Chem, 2013).

Type in all cases: functional, cell-based
The target in test [1] is T1, Melanocortin receptor 3 (Mus musculus, UniProt P33033). The experiment in a line: Agonist activity at mouse MC3 receptor expressed in HEK293 cells after 6 hrs by cAMP-based beta-galactosidase reporter gene assay. The method in brief:
(§1)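 HEK-293 cells stably expressing the mouse receptor, kept in DMEM with 10% fetal calf serum, transfected with CRE/β-galactosidase reporter. Efficacy is relative to NDP-MSH on the same plate. EC50 is the mean of duplicate wells from three or more independent experiments, fitted by nonlinear least squares.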

A further test concerns the target Melanocortin receptor 5 (Mus musculus, UniProt P41149). The experiment in a line: Agonist activity at mouse MC5 receptor expressed in HEK293 cells after 6 hrs by cAMP-based beta-galactosidase reporter gene assay. The method in brief:
as §1

The target of the next test is Melanocortin receptor 4 (Mus musculus, UniProt P56450). The experiment in a line: Agonist activity at mouse MC4 receptor expressed in HEK293 cells after 6 hrs by cAMP-based beta-galactosidase reporter gene assay. The method in brief: as §1
Sequence of Melanocortin receptor 4 (P56450 whole entry): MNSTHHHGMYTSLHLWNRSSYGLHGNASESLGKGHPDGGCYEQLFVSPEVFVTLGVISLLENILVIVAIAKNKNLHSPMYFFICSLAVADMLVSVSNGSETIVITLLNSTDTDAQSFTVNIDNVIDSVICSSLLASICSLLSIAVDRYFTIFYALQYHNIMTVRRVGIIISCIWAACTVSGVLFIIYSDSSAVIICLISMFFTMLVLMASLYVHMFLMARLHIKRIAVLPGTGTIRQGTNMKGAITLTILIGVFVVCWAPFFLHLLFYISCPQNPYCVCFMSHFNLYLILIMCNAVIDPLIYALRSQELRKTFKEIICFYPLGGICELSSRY
Test [2] concerns the target Melanocyte-stimulating hormone receptor (Mus musculus, UniProt Q01727). The experiment in a line: Agonist activity at mouse MC1 receptor expressed in HEK293 cells after 6 hrs by cAMP-based beta-galactosidase reporter gene assay. The method in brief: as §1
Test [3] deals with T1, Melanocortin receptor 3. The experiment in a line: Antagonist activity at mouse MC3 receptor expressed in HEK293 cells after 6 hrs by cAMP-based beta-galactosidase reporter gene assay. The settings on record: read-out: pA2 (converted).
Test [4] addresses Melanocortin receptor 3 (Mus musculus) (UniProt P33033). The experiment in a line: Partial agonist activity at mouse MC3 receptor expressed in HEK293 cells at 10^-4 M to 10^-12 M after 6 hrs by cAMP-based beta-galactosidase reporter gene assay. Summed up:
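In the mMC3R HEK-293 CRE/β-galactosidase reporter assay, cells were exposed 6 h to peptide at 10^-4 to 10^-12 M in IBMX/BSA medium. Maximal efficacy is expressed relative to NDP-MSH run on the same plate.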

Sequence of Melanocortin receptor 5 (P41149 whole entry): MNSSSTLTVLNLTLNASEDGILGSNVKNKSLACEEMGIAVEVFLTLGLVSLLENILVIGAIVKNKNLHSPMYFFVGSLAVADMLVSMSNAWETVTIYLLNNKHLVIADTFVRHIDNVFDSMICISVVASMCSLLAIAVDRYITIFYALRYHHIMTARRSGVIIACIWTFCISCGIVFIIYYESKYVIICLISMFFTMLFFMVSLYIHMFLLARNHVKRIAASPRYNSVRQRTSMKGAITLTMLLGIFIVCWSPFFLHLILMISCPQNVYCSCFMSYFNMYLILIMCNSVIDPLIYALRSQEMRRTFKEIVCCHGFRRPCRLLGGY
T1 sequence (P33033 whole entry): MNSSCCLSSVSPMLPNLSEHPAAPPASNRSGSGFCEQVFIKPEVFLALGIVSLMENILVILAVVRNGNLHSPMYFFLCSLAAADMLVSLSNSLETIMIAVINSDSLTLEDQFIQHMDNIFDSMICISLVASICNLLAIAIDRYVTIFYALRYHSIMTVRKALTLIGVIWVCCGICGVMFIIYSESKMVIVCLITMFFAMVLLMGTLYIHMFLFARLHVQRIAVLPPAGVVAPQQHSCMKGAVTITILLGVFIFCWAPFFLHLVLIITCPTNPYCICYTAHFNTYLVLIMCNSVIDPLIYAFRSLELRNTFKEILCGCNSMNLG
Sequence of Melanocyte-stimulating hormone receptor (Q01727 whole entry): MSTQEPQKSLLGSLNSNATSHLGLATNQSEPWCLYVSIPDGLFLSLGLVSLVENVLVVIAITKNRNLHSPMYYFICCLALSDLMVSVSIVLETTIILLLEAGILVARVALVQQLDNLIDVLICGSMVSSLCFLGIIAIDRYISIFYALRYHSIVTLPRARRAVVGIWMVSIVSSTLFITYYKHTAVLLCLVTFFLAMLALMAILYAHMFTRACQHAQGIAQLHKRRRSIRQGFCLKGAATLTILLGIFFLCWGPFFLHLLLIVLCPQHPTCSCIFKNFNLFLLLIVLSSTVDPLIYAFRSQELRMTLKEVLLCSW
Sequence of Melanocortin receptor 3 (Mus musculus) (P33033 whole entry): as the sequence (P33033 whole entry) above

`C[C@@H]1NC(=O)[C@@H](NC(=O)[C@@H](N)Cc2ccc(O)cc2)CSSC[C@@H](C(=O)N[C@@H](Cc2ccc(O)cc2)C(N)=O)NC(=O)[C@H](Cc2ccccc2)NC(=O)[C@H](C)NC(=O)[C@H](CC(N)=O)NC(=O)[C@H](Cc2c[nH]c3ccccc23)N2C[C@H](CCCNC(=N)N)NC(=O)[C@@H](CSCC2=O)NC(=O)[C@@H](Cc2ccccc2)NC1=O`: the concentration for a half-maximal effect (EC50) at Melanocortin receptor 3 [1] amounted to 4020 nM.

The compound `C[C@@H]1NC(=O)[C@H](CC(N)=O)NC(=O)[C@H](Cc2c[nH]c3ccccc23)N2C[C@H](CCCCNC(=N)N)NC(=O)[C@@H](CSCC2=O)NC(=O)[C@@H](Cc2ccccc2)NC(=O)[C@H](Cc2cnc[nH]2)NC(=O)[C@@H](NC(=O)[C@@H](N)Cc2ccc(O)cc2)CSSC[C@@H](C(=O)N[C@@H](Cc2ccc(O)cc2)C(N)=O)NC(=O)[C@H](Cc2ccccc2)NC1=O` registered an EC50 on Melanocortin receptor 3 [1] of 1830 nM. For the compound `C[C@@H]1NC(=O)[C@H](CC(N)=O)NC(=O)[C@H](Cc2c[nH]c3ccccc23)NC(=O)[C@H](CCCN=C(N)N)NC(=O)[C@@H](Cc2ccccc2)NC(=O)[C@H](Cc2cnc[nH]2)NC(=O)[C@@H](NC(=O)[C@@H](N)Cc2ccc(O)cc2)CSSC[C@@H](C(=O)N[C@@H](Cc2ccc(O)cc2)C(N)=O)NC(=O)[C@H](Cc2ccccc2)NC1=O`, the EC50 at Melanocortin receptor 5 is 1.45 nM; at Melanocortin receptor 3 [1], 1.7 nM; at Melanocortin receptor 4, 0.17 nM; in test [2], 0.3 nM. The compound `C[C@@H]1NC(=O)[C@H](CC(N)=O)NC(=O)[C@H](Cc2c[nH]c3ccccc23)N2C[C@H](CCCN=C(N)N)NC(=O)[C@@H](CSCC2=O)NC(=O)[C@@H](Cc2ccccc2)NC(=O)[C@H](Cc2cnc[nH]2)NC(=O)[C@@H](NC(=O)[C@@H](N)Cc2ccc(O)cc2)CSSC[C@@H](C(=O)N[C@@H](Cc2ccc(O)cc2)C(N)=O)NC(=O)[C@H](Cc2ccccc2)NC1=O` came in with an EC50 at Melanocortin receptor 3 [1] of 324 nM. The same measure, in the same setting: under `C[C@@H]1NC(=O)[C@H](CC(N)=O)NC(=O)[C@H](Cc2ccc(-c3ccccc3)cc2)N2C[C@H](CCCN=C(N)N)NC(=O)[C@@H](CSCC2=O)NC(=O)[C@@H](Cc2ccccc2)NC(=O)[C@H](Cc2cnc[nH]2)NC(=O)[C@@H](NC(=O)[C@@H](N)Cc2ccc(O)cc2)CSSC[C@@H](C(=O)N[C@@H](Cc2ccc(O)cc2)C(N)=O)NC(=O)[C@H](Cc2ccccc2)NC1=O` stands 230 nM. As to `C[C@@H]1NC(=O)[C@H](CC(N)=O)NC(=O)[C@H](Cc2c[nH]c3ccccc23)N2C[C@H](CCCCN)NC(=O)[C@@H](CSCC2=O)NC(=O)[C@@H](Cc2ccccc2)NC(=O)[C@H](Cc2cnc[nH]2)NC(=O)[C@@H](NC(=O)[C@@H](N)Cc2ccc(O)cc2)CSSC[C@@H](C(=O)N[C@@H](Cc2ccc(O)cc2)C(N)=O)NC(=O)[C@H](Cc2ccccc2)NC1=O`, at Melanocortin receptor 3 [1], the EC50 worked out at 2540 nM. In the case of `C[C@@H]1NC(=O)[C@H](Cc2cnc[nH]2)NC(=O)[C@@H](NC(=O)[C@@H](N)Cc2ccc(O)cc2)CSSC[C@@H](C(=O)N[C@@H](Cc2ccc(O)cc2)C(N)=O)NC(=O)[C@H](Cc2ccccc2)NC(=O)[C@H](C)NC(=O)[C@H](CC(N)=O)NC(=O)[C@H](Cc2c[nH]c3ccccc23)N2C[C@H](CCCN=C(N)N)NC(=O)[C@@H](CSCC2=O)NC1=O`, the EC50 at Melanocortin receptor 5 is 7700 nM; on Melanocortin receptor 3 [1], 7720 nM; on Melanocortin receptor 4 it was 20100 nM; in test [2], 12500 nM. `C[C@@H]1NC(=O)[C@H](CC(N)=O)NC(=O)[C@@H](Cc2ccc3ccccc3c2)N2C[C@H](CCCNC(=N)N)NC(=O)[C@@H](CSCC2=O)NC(=O)[C@@H](Cc2ccccc2)NC(=O)[C@H](Cc2cnc[nH]2)NC(=O)[C@@H](NC(=O)[C@@H](N)Cc2ccc(O)cc2)CSSC[C@@H](C(=O)N[C@@H](Cc2ccc(O)cc2)C(N)=O)NC(=O)[C@H](Cc2ccccc2)NC1=O` came in with an EC50 on Melanocortin receptor 3 [1] of 180 nM. The same measure, in the same setting: the same measure for `C[C@@H]1NC(=O)[C@H](CC(N)=O)NC(=O)[C@H](Cc2ccc3ccccc3c2)N2C[C@H](CCCNC(=N)N)NC(=O)[C@@H](CSCC2=O)NC(=O)[C@@H](Cc2ccccc2)NC(=O)[C@H](Cc2cnc[nH]2)NC(=O)[C@@H](NC(=O)[C@@H](N)Cc2ccc(O)cc2)CSSC[C@@H](C(=O)N[C@@H](Cc2ccc(O)cc2)C(N)=O)NC(=O)[C@H](Cc2ccccc2)NC1=O`: 200 nM; for `C[C@@H]1NC(=O)[C@H](CC(N)=O)NC(=O)[C@H](Cc2c[nH]c3ccccc23)N2C[C@H](CCCNC(=N)N)NC(=O)[C@@H](CSCC2=O)NC(=O)[C@@H](Cc2cccc3ccccc23)NC(=O)[C@H](Cc2cnc[nH]2)NC(=O)[C@@H](NC(=O)[C@@H](N)Cc2ccc(O)cc2)CSSC[C@@H](C(=O)N[C@@H](Cc2ccc(O)cc2)C(N)=O)NC(=O)[C@H](Cc2ccccc2)NC1=O`: 190 nM. Regarding `C[C@@H]1NC(=O)[C@H](CC(N)=O)NC(=O)[C@H](Cc2c[nH]c3ccccc23)N2C[C@H](CCCN=C(N)N)NC(=O)[C@@H](CSCC2=O)NC(=O)[C@@H](Cc2ccc3ccccc3c2)NC(=O)[C@H](Cc2cnc[nH]2)NC(=O)[C@@H](NC(=O)[C@@H](N)Cc2ccc(O)cc2)CSSC[C@@H](C(=O)N[C@@H](Cc2ccc(O)cc2)C(N)=O)NC(=O)[C@H](Cc2ccccc2)NC1=O`, the Kb at Melanocortin receptor 3 [3] is 25.1 nM. Turning to `C[C@@H]1NC(=O)[C@H](CC(N)=O)NC(=O)[C@H](Cc2c[nH]c3ccccc23)N2C[C@H](CCCNC(=N)N)NC(=O)[C@@H](CSCC2=O)NC(=O)[C@@H](Cc2ccc3ccccc3c2)NC(=O)[C@H](Cc2cnc[nH]2)NC(=O)[C@@H](NC(=O)[C@@H](N)Cc2ccc(O)cc2)CSSC[C@@H](C(=O)N[C@@H](Cc2ccc(O)cc2)C(N)=O)NC(=O)[C@H](Cc2ccccc2)NC1=O`, in test [4], the Emax turned out to be 20%. In the case of `C[C@@H]1NC(=O)[C@H](CC(N)=O)NC(=O)[C@H](Cc2c[nH]c3ccccc23)N2C[C@H](CCCNC(=N)N)NC(=O)[C@@H](CSCC2=O)NC(=O)[C@@H](Cc2ccc(I)cc2)NC(=O)[C@H](Cc2cnc[nH]2)NC(=O)[C@@H](NC(=O)[C@@H](N)Cc2ccc(O)cc2)CSSC[C@@H](C(=O)N[C@@H](Cc2ccc(O)cc2)C(N)=O)NC(=O)[C@H](Cc2ccccc2)NC1=O`, the EC50 on Melanocortin receptor 3 [1] was 49 nM. Still for that read-out and setting: under `C[C@@H]1NC(=O)[C@H](CC(N)=O)NC(=O)[C@H](Cc2c[nH]c3ccccc23)N2C[C@H](CCCNC(=N)N)NC(=O)[C@@H](CSCC2=O)NC(=O)[C@@H](Cc2ccccc2)NC(=O)[C@@H]2CCCN2C(=O)[C@@H](NC(=O)[C@@H](N)Cc2ccc(O)cc2)CSSC[C@@H](C(=O)N[C@@H](Cc2ccc(O)cc2)C(N)=O)NC(=O)[C@H](Cc2ccccc2)NC1=O` stands 1900 nM. Regarding `C[C@@H]1NC(=O)[C@H](CC(N)=O)NC(=O)[C@H](C)N2C[C@H](CCCNC(=N)N)NC(=O)[C@H](CSCC2=O)NC(=O)[C@@H](Cc2ccccc2)NC(=O)[C@H](Cc2c[nH]cn2)NC(=O)[C@@H](NC(=O)[C@@H](N)Cc2ccc(O)cc2)CSSC[C@@H](C(=O)N[C@@H](Cc2ccc(O)cc2)C(N)=O)NC(=O)[C@H](Cc2ccccc2)NC1=O`, the EC50 on Melanocortin receptor 5 (hek293) was 125 nM; on Melanocortin receptor 4 (hek293), 210 nM; in test [2] (hek293), 80 nM. Turning to `C[C@@H]1NC(=O)[C@H](CC(N)=O)NC(=O)[C@H](C)N2C[C@H](CCCNC(=N)N)NC(=O)[C@@H](CSCC2=O)NC(=O)[C@@H](Cc2ccccc2)NC(=O)[C@H](Cc2cnc[nH]2)NC(=O)[C@@H](NC(=O)[C@@H](N)Cc2ccc(O)cc2)CSSC[C@@H](C(=O)N[C@@H](Cc2ccc(O)cc2)C(N)=O)NC(=O)[C@H](Cc2ccccc2)NC1=O`, at Melanocortin receptor 3 [1], the EC50 stood at 2230 nM. On to `C[C@@H]1NC(=O)[C@H](CC(N)=O)NC(=O)[C@@H](Cc2ccc3ccccc3c2)N2C[C@H](CCCNC(=N)N)NC(=O)[C@H](CSCC2=O)NC(=O)[C@@H](Cc2ccccc2)NC(=O)[C@H](Cc2c[nH]cn2)NC(=O)[C@@H](NC(=O)[C@@H](N)Cc2ccc(O)cc2)CSSC[C@@H](C(=O)N[C@@H](Cc2ccc(O)cc2)C(N)=O)NC(=O)[C@H](Cc2ccccc2)NC1=O`, for which the values for the concentration for a half-maximal effect (EC50) (at Melanocortin receptor 5 (hek293); at Melanocortin receptor 4 (hek293); in test [2] (hek293)) were 29 nM, 50 nM and 14 nM, respectively.

`C[C@@H]1NC(=O)[C@H](CC(N)=O)NC(=O)[C@H](Cc2c[nH]c3ccccc23)N2C[C@H](CCCNC(=N)N)NC(=O)[C@@H](CSCC2=O)NC(=O)[C@@H](Cc2ccccc2)NC(=O)[C@H](Cc2ccccc2)NC(=O)[C@@H](NC(=O)[C@@H](N)Cc2ccc(O)cc2)CSSC[C@@H](C(=O)N[C@@H](Cc2ccc(O)cc2)C(N)=O)NC(=O)[C@H](Cc2ccccc2)NC1=O` showed a 50% effective concentration (EC50) on Melanocortin receptor 3 [1] of 4500 nM. Compound `C[C@@H]1NC(=O)[C@H](CC(N)=O)NC(=O)[C@H](Cc2c[nH]c3ccccc23)N2C[C@H](C)NC(=O)[C@@H](CSCC2=O)NC(=O)[C@@H](Cc2ccccc2)NC(=O)[C@H](Cc2cnc[nH]2)NC(=O)[C@@H](NC(=O)[C@@H](N)Cc2ccc(O)cc2)CSSC[C@@H](C(=O)N[C@@H](Cc2ccc(O)cc2)C(N)=O)NC(=O)[C@H](Cc2ccccc2)NC1=O` returned an EC50 at Melanocortin receptor 3 [1] of 8070 nM. Consider `C[C@@H]1NC(=O)[C@H](CC(N)=O)NC(=O)[C@H](Cc2c[nH]c3ccccc23)N2C[C@H](CCCN=C(N)N)NC(=O)[C@@H](CSCC2=O)NC(=O)[C@@H]2CCCN2C(=O)[C@H](Cc2cnc[nH]2)NC(=O)[C@@H](NC(=O)[C@@H](N)Cc2ccc(O)cc2)CSSC[C@@H](C(=O)N[C@@H](Cc2ccc(O)cc2)C(N)=O)NC(=O)[C@H](Cc2ccccc2)NC1=O`, for which a half-maximal response on Melanocortin receptor 3 [1] (EC50) required 10300 nM.
